Experiments:
[1] = Therapeutic index, ratio of CC50 for human MT2 cells to EC50 for HIV1 NL4-3 infected in human MT2 cells; format: cell-based; conditions: read-out: TI
In short: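 TI was the mean CC50 (XTT, uninfected MT-2) divided by the mean EC50, determined for each cell line in each experiment.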

[2] = Cytotoxicity against human CEM-SS cells after 6 days by XTT assay; format: cell-based
In short: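 Uninfected cells were incubated with half-log compound dilutions for 6 days, then given XTT/PMS for 4 h and read at 450 nm. CC50 was the concentration reducing formazan to 50% of uninfected, compound-free cells. Values are means ± SD from 3–5 experiments or individual values.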

[3] = system: Human immunodeficiency virus 1; assay: Antiviral activity against HIV1 92HT599 infected in human MT2 cells assessed as inhibition of viral p24 antigen production after 5 days; format: functional, organism-based; conditions: Human immunodeficiency virus 1, 92HT599, MT2, 120 h
In short: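 PM1 cells (NL4-3, Ba-L) or MT-2 cells (92HT594, 92HT599) were infected at MOI 0.16 for 2 h and washed. They were plated at 1 × 10⁴ cells/well (2 × 10⁵/ml) onto half-log compound dilutions. Supernatant p24 was quantified by ELISA at day 5. EC50 was the concentration giving a 50% decrease versus infected, compound-free cells.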

[4] = system: Human immunodeficiency virus 1; assay: Antiviral activity against wild type HIV1 infected in human HeLa cells assessed as decrease in viral infection after 72 hrs by beta-galactosidase reporter gene assay; format: functional, organism-based; conditions: Human immunodeficiency virus 1, HeLa
In short: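 HeLa CD4 LTR/β-Gal cells (1 × 10⁴/well, DMEM + 10% FBS) were pretreated with half-log compound dilutions. They were then infected at MOI 0.03 with single-cycle NL4-3 ΔEnv reporter virus pseudotyped with envelope from HEK 293 cotransfection. EC50 was the concentration halving β-galactosidase activity versus infected untreated cells. Values are mean ± SD or representative of three experiments.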

[5] = system: Human immunodeficiency virus 1; assay: Antiviral activity against HIV1 harboring capsid I201V mutant protein infected in human HeLa cells assessed as decrease in viral infection after 72 hrs by beta-galactosidase reporter gene assay; format: functional, organism-based; conditions: Human immunodeficiency virus 1, HeLa
[6] = system: Human immunodeficiency virus 1; assay: Antiviral activity against HIV1 harboring spacer peptide A1V mutant protein infected in human HeLa cells assessed as decrease in viral infection after […] by beta-galactosidase reporter gene assay; format: functional, organism-based; conditions: Human immunodeficiency virus 1, HeLa
In short: (§1)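 MT-2 cells were infected for 2 h with wild-type NL4-3 or recombinant NL4-3 carrying CA I201V or SP1 A1V. They were then cocultured with HeLa CD4 LTR/beta-Gal indicator cells in serially diluted compound. Beta-gal reporter was read after 4 days. EC50s are means ± SD of 3–6 experiments. Fold change is mutant EC50 divided by wild-type EC50.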

[7] = system: Human immunodeficiency virus 1; assay: Selectivity ratio of EC50 for HIV1 harboring capsid I201V mutant protein infected in human HeLa cells to EC50 for wild type HIV1 infected in human HeLa cells; format: functional; in short: as §1
[8] = system: Human immunodeficiency virus 1; assay: Antiviral activity HIV1 NL4-3 infected in human PBMC after 7 days by scintillation counting; format: functional, organism-based; conditions: Human immunodeficiency virus 1, NL4-3, 168 h
In short: (§2)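 PBMCs came from buffy coats pooled from 3–4 seronegative donors, were PHA-stimulated (1.5 μg/ml, 3 days) and frozen. Thawed cells were infected 1 h at 37°C with virus input set by TCID50, then pelleted and resuspended in IL-2 (10 ng/ml). They were plated at 4 × 10⁵ cells/ml onto compounds for 7 days at 37°C. Supernatant RT activity was measured by Quan-T-RT scintillation assay.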

[9] = system: Human immunodeficiency virus 1; assay: Antiviral activity HIV1 ROJO infected in human PBMC after 7 days by scintillation counting; format: functional, organism-based; conditions: Human immunodeficiency virus 1, ROJO, 168 h
In short: (§3)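 Fresh PBMCs from HIV/HBV-seronegative donors were PHA-stimulated (4 μg/ml, 48–72 h) and kept with IL-2 (20 U/ml), with at least two donors pooled. Cells were seeded at 5 × 10⁴/well and infected (final MOI ≅0.1) with nine compound concentrations in triplicate wells. After 7 days, reverse transcriptase activity was measured in cell-free supernatant.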

[10] = system: Human immunodeficiency virus 1; assay: Antiviral activity HIV1 92HT594 infected in human PBMC after 7 days by scintillation counting; format: functional, organism-based; conditions: Human immunodeficiency virus 1, 92HT594, 168 h; in short: as §2
[11] = system: Human immunodeficiency virus 1; assay: Antiviral activity HIV1 92TH014 infected in human PBMC after 7 days by scintillation counting; format: functional, organism-based; conditions: Human immunodeficiency virus 1, 92TH014, 168 h; in short: as §3
[12] = system: Human immunodeficiency virus 1; assay: Antiviral activity HIV1 92US072 infected in human PBMC after 7 days by scintillation counting; format: functional, organism-based; conditions: Human immunodeficiency virus 1, 92US072, 168 h; in short: as §3
[13] = system: Human immunodeficiency virus 1; assay: Antiviral activity HIV1 92US660 infected in human PBMC after 7 days by scintillation counting; format: functional, organism-based; conditions: Human immunodeficiency virus 1, 92US660, 168 h; in short: as §3
[14] = system: Human immunodeficiency virus 1; assay: Antiviral activity HIV1 93BR023 infected in human PBMC after 7 days by scintillation counting; format: functional, organism-based; conditions: Human immunodeficiency virus 1, 93BR023, 168 h; in short: as §3
[15] = system: Human immunodeficiency virus 1; assay: Antiviral activity HIV1 93TH074 infected in human PBMC after 7 days by scintillation counting; format: functional, organism-based; conditions: Human immunodeficiency virus 1, 93TH074, 168 h; in short: as §2
[16] = Therapeutic index, ratio of CC50 for human PBMC to EC50 for HIV1 3B infected in human PBMC; conditions: read-out: TI
In short: (§4)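 TI was the mean PBMC CC50 divided by the mean EC50 from the 7-day PBMC reverse transcriptase assay.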

[17] = Therapeutic index, ratio of CC50 for human PBMC to EC50 for HIV1 91US056 infected in human PBMC; conditions: read-out: TI; in short: as §4
[18] = Therapeutic index, ratio of CC50 for human PBMC to EC50 for HIV1 92BR004 infected in human PBMC; conditions: read-out: TI; in short: as §4
[19] = Therapeutic index, ratio of CC50 for human PBMC to EC50 for HIV1 92BR026 infected in human PBMC; conditions: read-out: TI
[20] = Therapeutic index, ratio of CC50 for human PBMC to EC50 for HIV1 92HT599 infected in human PBMC; conditions: read-out: TI
In short: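 Frozen PHA-stimulated (1.5 μg/ml, 3 days) buffy-coat PBMCs pooled from three or four seronegative donors. Infected with a TCID50-based virus input per 10⁶ cells for 1 h at 37°C, then pelleted and resuspended in 10 ng/ml IL-2. Plated at 4 × 10⁵ cells/ml on compound dilutions for 7 days at 37°C. Supernatant RT measured by Quan-T-RT. TI is mean CC50 divided by mean EC50.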

[21] = Therapeutic index, ratio of CC50 for human PBMC to EC50 for HIV1 92TH014 infected in human PBMC; conditions: read-out: TI
In short: (§5)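 PHA-stimulated (4 μg/ml, 48 to 72 h) PBMCs pooled from at least two seronegative donors, kept with 20 U/ml IL-2, plated at 5 × 10⁴ cells/well. Infected with clinical isolate (final MOI ≅0.1) alongside nine compound concentrations in triplicate wells, 7 days. Supernatant reverse transcriptase activity measured. TI is mean PBMC CC50 divided by mean EC50.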

[22] = Therapeutic index, ratio of CC50 for human PBMC to EC50 for HIV1 92US072 infected in human PBMC; conditions: read-out: TI; in short: as §5
[23] = Therapeutic index, ratio of CC50 for human PBMC to EC50 for HIV1 92US076 infected in human PBMC; conditions: read-out: TI; in short: as §5
[24] = Therapeutic index, ratio of CC50 for human PBMC to EC50 for HIV1 96USHIPS7 infected in human PBMC; conditions: read-out: TI; in short: as §5

CC(C)(C)c1ccc(C(Cn2cccc(C(F)(F)F)c2=O)NC2Cc3ccccc3C2)cc1 (centres undefined)
selectivity ratio [1]: 53
CC50 at 144 h [2]: 20000 nM
EC50 [3]: 210 nM
EC50 [4]: 206 nM
EC50 [5]: > 10000 nM
EC50 [6]: > 3200 nM
Ratio EC50 [7]: >49
EC50 [8]: 110 nM
EC50 [9]: > 17000 nM
EC50 [10]: 1100 nM
EC50 [11]: > 17000 nM
EC50 [12]: 5 nM
EC50 [13]: 12000 nM
EC50 [14]: > 17000 nM
EC50 [15]: 120 nM
selectivity ratio [16]: 53
selectivity ratio [17]: < 1
selectivity ratio [18]: 52
selectivity ratio [19]: < 1
selectivity ratio [20]: 12
selectivity ratio [21]: < 1
selectivity ratio [22]: 3400
selectivity ratio [23]: 2430
selectivity ratio [24]: < 1
